Screening data (PubChem)
Compounds with a hit are over-represented: about 1.4% of the library has one in this group of screens.
TNAP act hiacc: TNAP activators at high phosphate acceptor level, primary screen, biochemical, luminescence, uHTS | 200,000 tested, under 10 active | activation factor at 20 µM | Alkaline phosphatase, tissue-nonspecific isozyme (Homo sapiens), P05186 | purified TNAP, CDP-star luminescence, 1 M DEA, 30 min; active compounds read high; 0 = EDTA background, 1 = DMSO-only activity;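 active = activation factor at least 2 at 20 µM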
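Dosing: 20 µM single point. System: human TNAP. Amount: TNAP 1/800 final. Incubation: 30 min, room temperature. Read-out: TNAP activation factor scaled between EDTA and DMSO control wells. Signal: luminescence from CDP-star hydrolysis. Medium: 1 M DEA, pH 9.8, Mg2+, Zn2+. Control set: EDTA negative control, DMSO positive control.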
CHT PAM: CHT positive allosteric modulators, primary screen, cell-based, membrane potential dye, choline EC20. High affinity choline transporter 1 (Homo sapiens), Q9GZV3. CHT-expressing cells; active compounds read high; LV-AA mutant CHT in HEK293 cells. B-score at 10 µM. actives 0.49% (n = 310,000);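 active = initial fluorescence not abnormally high and integrated response B-score, plate-corrected, over 3 SD above library mean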
Target sequence (Q9GZV3 whole entry, looked up): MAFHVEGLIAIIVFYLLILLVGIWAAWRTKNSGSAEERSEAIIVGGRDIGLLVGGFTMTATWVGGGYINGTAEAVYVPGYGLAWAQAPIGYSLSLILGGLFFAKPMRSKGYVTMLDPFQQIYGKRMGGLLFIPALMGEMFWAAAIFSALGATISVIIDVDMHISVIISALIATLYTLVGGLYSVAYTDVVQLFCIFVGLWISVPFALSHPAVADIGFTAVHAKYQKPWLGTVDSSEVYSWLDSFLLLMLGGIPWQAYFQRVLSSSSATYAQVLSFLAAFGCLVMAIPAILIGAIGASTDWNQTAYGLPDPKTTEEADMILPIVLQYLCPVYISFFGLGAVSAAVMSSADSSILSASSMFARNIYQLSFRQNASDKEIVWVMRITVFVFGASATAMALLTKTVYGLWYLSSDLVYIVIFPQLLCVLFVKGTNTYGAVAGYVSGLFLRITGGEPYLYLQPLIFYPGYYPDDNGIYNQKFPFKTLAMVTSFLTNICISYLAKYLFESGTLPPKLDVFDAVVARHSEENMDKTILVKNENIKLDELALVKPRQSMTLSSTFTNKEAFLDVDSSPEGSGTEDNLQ
CHT block: inhibitors of human choline transporter CHT | B-score at 10 µM | CHT-expressing cells, membrane potential dye, choline response; active compounds read low | High affinity choline transporter 1 (Homo sapiens), Q9GZV3 | actives 0.86% (n = 310,000) | AID 488975, 2010;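 active = B-score over 3 SD under the library average, and starting fluorescence ratio not unusually high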;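 note: choline stimulus applied at its EC90 after an EC20 pre-addition; B-score computed on integrated fluorescence ratio after choline addition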
TNAP inh noacc: human TNAP enzyme inhibitors, primary screen, biochemical, luminescent, no phosphate acceptor, uHTS. inhibition, % at 20 µM. actives 0.26% (n = 200,000). AID 1012, 2008. purified TNAP, CDP-star luminescence, 30 min. Alkaline phosphatase, tissue-nonspecific isozyme (Homo sapiens), P05186;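 active = tissue-nonspecific alkaline phosphatase inhibition above about 50% at 20 µM in the single-dose screen, limit read from the data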;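 note: 0% = DMSO negative control and 100% = EDTA positive control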
ABCB6 inh 2: ABCB6 transporter inhibitors, primary screen, K562-ABCB6 cells, flow cytometry, MLPCN library. fluorescence ratio to DMSO, % at 10 µM. K562-ABCB6 porphyrin accumulation, 1 h; active compounds read low. actives 0.19% (n = 360,000). ATP-binding cassette sub-family B member 6 (Homo sapiens), Q9NP58;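 active = fluorescence ratio to DMSO below 75%, the collection mean minus 3 SD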;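 note: signal is porphyrin accumulated inside mitochondria; 100% equals median channel fluorescence of DMSO control wells; lower ratio means ABCB6 inhibition with less porphyrin fluorescence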
TNAP inh hi DEA: human TNAP enzyme inhibitors, primary screen, biochemical, luminescent, high phosphate acceptor level, uHTS | purified TNAP, CDP-star luminescence, 1 M DEA | inhibition, % at 20 µM | actives 0.03% (n = 200,000) | AID 1135, 2008;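 active = over 50% inhibition of tissue-nonspecific alkaline phosphatase at 20 µM in the single-dose screen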;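 note: plate controls were DMSO wells for no effect and EDTA-quenched wells as full inhibition for full effect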
CHT act confirm: CHT activators, confirmation, cell-based, membrane potential dye, duplicate. shares compounds with CHT PAM. CHT-expressing cells, membrane potential dye fluorescence (FDSS); % of choline EC20–EC90 response window; HEK293 expressing CHT LV-AA mutant; choline added at its EC20. activation, % at 10 µM. actives 91% (n = 2,500). AID 504833, 2011;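 active = primary screen active, with duplicate mean activation above negative control mean plus 3 SD, cut at about 11% in these data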
HEK293 MP dye: membrane potential response in parental HEK293 cells, counter-screen for CHT activator project, cell-based, membrane potential dye. shares compounds with CHT PAM. membrane potential dye fluorescence (FDSS); measured after EC20 choline addition. ratio readout change at 10 µM, hits read low. AID 623908, 2012. actives 62% (n = 2,500);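 active = duplicate-averaged ratio beyond 3 SD from buffer wells, up or down, though filed actives are nearly all decreases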
An asterisk follows results filed as active.

What do the screens show for `CC(C)c1ccc(NC(=O)c2cc([N+](=O)[O-])ccc2N2CCOCC2)cc1`?
CHT PAM: inactive; CHT block: inactive; ABCB6 inh 2: 96.0; CHT act confirm: 28.7*; HEK293 MP dye: inactive

What do the screens show for `CCOP(=O)(OCC)c1ccc2c(c1)C(=O)c1ccccc1CC2`?
ABCB6 inh 2: 96.0

How did O=C(c1ccco1)N1CCCC(c2nc3c(nnn3Cc3ccccc3)c(=O)[nH]2)C1 (configuration not stated) do in these assays?
CHT PAM: inactive; CHT block: inactive; ABCB6 inh 2: 99.0

What do the screens show for `Cc1ccc(C(c2nnnn2C2CCCCC2)N(C)C2CCCCC2)cc1` (configuration not stated)?
TNAP act hiacc: 1.1; CHT PAM: inactive; CHT block: inactive; TNAP inh noacc: -2.4; ABCB6 inh 2: 93.0; TNAP inh hi DEA: -6.4; CHT act confirm: 6.3; HEK293 MP dye: inactive

How did COc1cc(C(=O)Nc2sc3c(c2C(=O)NCc2ccco2)CCCC3)cc(OC)c1OC do in these assays?
TNAP act hiacc: 1.1; CHT PAM: 7.62*; CHT block: inactive; TNAP inh noacc: -10.9; ABCB6 inh 2: 91.0; TNAP inh hi DEA: -8.3; CHT act confirm: 7.8; HEK293 MP dye: inactive

Results for CCN(CC(=O)NCc1cccs1)C(=O)CCC(=O)c1ccc(F)cc1 ?
CHT PAM: inactive; CHT block: inactive; ABCB6 inh 2: 99.0

Results for CCCCCCn1c(CN2CCN(C)CC2)nc2c1c(=O)n(C)c(=O)n2C ?
TNAP act hiacc: 1; CHT PAM: 9.47*; CHT block: inactive; TNAP inh noacc: -6.2; ABCB6 inh 2: 94.0; TNAP inh hi DEA: -3.7; CHT act confirm: 60.8*; HEK293 MP dye: -46.3*

What do the screens show for `Cc1cc(OCC(=O)NC2CC(C)(C)NC(C)(C)C2)c2c(C)cc(=O)oc2c1`?
CHT PAM: inactive; CHT block: inactive; ABCB6 inh 2: 76.0; CHT act confirm: 65.5*; HEK293 MP dye: -45*

What do the screens show for `FC(F)(F)COc1cc(-c2nnc(SCc3ccccc3)n2Cc2ccco2)cc(OCC(F)(F)F)n1`?
CHT PAM: 9.16*; CHT block: inactive; ABCB6 inh 2: 103.0; CHT act confirm: 23.6*; HEK293 MP dye: inactive

Results for CC(C)C(NC(=S)Nc1ccccc1)C(=O)O (configuration not stated) ?
TNAP act hiacc: 1.1; CHT PAM: inactive; CHT block: inactive; TNAP inh noacc: -14.1; ABCB6 inh 2: 100.0; TNAP inh hi DEA: -7.8

How did N#C/C(=C\c1c(N2CCOCC2)nc2ccccn2c1=O)C(=O)NC1CCS(=O)(=O)C1 (configuration not stated) do in these assays?
CHT PAM: 9.63*; CHT block: inactive; ABCB6 inh 2: 98.0; CHT act confirm: 10.0*; HEK293 MP dye: -54.1*

Results for COc1ccc(C2=NOC(C(=O)Nc3cccnc3)C2)cc1 (configuration not stated) ?
TNAP act hiacc: 1; CHT PAM: inactive; CHT block: inactive; TNAP inh noacc: -3.5; ABCB6 inh 2: 95.0; TNAP inh hi DEA: -1.9

How did COc1cc2c(cc1OC)C(C)N(C(=O)c1ccc(Br)o1)CC2 (configuration not stated) do in these assays?
TNAP act hiacc: 1.1; CHT PAM: inactive; CHT block: inactive; TNAP inh noacc: -4.7; ABCB6 inh 2: 100.0; TNAP inh hi DEA: -7.6

Results for CNC(=O)CSCc1cnn(-c2ccccc2)c1-n1cccc1 ?
TNAP act hiacc: 1.1; CHT PAM: inactive; CHT block: inactive; TNAP inh noacc: 4.0; ABCB6 inh 2: 101.0; TNAP inh hi DEA: -6.4

How did c1cncc(N=c2scc(-c3cccc4ccccc34)n2CCCn2ccnc2)c1 do in these assays?
TNAP act hiacc: 1; CHT PAM: 8.24*; CHT block: inactive; TNAP inh noacc: 7.4; ABCB6 inh 2: 91.0; TNAP inh hi DEA: -3.9; CHT act confirm: 7.1; HEK293 MP dye: inactive

Results for CCNc1nc2ccccc2[nH]1 ?
TNAP act hiacc: 1; CHT PAM: inactive; CHT block: inactive; TNAP inh noacc: -6.9; ABCB6 inh 2: 98.0; TNAP inh hi DEA: -4.8

What do the screens show for `Cc1ccc2nc(Cl)c(/C=N/n3c(C)nnc3C)cc2c1`?
TNAP act hiacc: 1; CHT PAM: 8.04*; CHT block: inactive; TNAP inh noacc: -10.3; ABCB6 inh 2: 92.0; TNAP inh hi DEA: 0.4; CHT act confirm: 42.6*; HEK293 MP dye: -53.5*

How did O=C(Nc1ccncc1)Nc1ccccc1Cl do in these assays?
CHT PAM: inactive; CHT block: inactive; ABCB6 inh 2: 97.0

How did Cc1cc2ccccc2n1CCNC(=O)C1CCCC1 do in these assays?
TNAP act hiacc: 1; CHT PAM: inactive; CHT block: inactive; TNAP inh noacc: -10.6; ABCB6 inh 2: 110.0; TNAP inh hi DEA: -0.9; CHT act confirm: 1.9; HEK293 MP dye: inactive

Results for O=C(C1CCN(S(=O)(=O)c2ccc(F)cc2)CC1)N1CCCC(C(F)(F)F)C1 (configuration not stated) ?
CHT PAM: inactive; CHT block: inactive; ABCB6 inh 2: 99.0

What do the screens show for `CC(C)NC(=S)N/N=C/c1cc(Br)ccc1O`?
TNAP act hiacc: 1; CHT PAM: inactive; CHT block: inactive; TNAP inh noacc: -141.4; ABCB6 inh 2: 98.0; TNAP inh hi DEA: 0.6

How did CN1CCN(Cc2nc3ccccc3c(=O)n2Cc2nc(-c3ccccc3F)cs2)CC1 do in these assays?
TNAP act hiacc: 1; CHT PAM: 8.2*; CHT block: inactive; TNAP inh noacc: -15.0; ABCB6 inh 2: 100.0; TNAP inh hi DEA: -2.7; CHT act confirm: 29.6*; HEK293 MP dye: inactive

What do the screens show for `CCN1CCN(c2nc3c(C)cccn3c(=O)c2/C=C(\C#N)C(=O)NCCCOC)CC1`?
CHT PAM: 7.53*; CHT block: inactive; ABCB6 inh 2: 98.0; CHT act confirm: 50.4*; HEK293 MP dye: -59.7*

How did O=C(NCCCn1ccnc1)/C(=C/c1ccc(F)cc1)NC(=O)c1ccccc1 do in these assays?
CHT PAM: inactive; CHT block: inactive; ABCB6 inh 2: 96.0

Results for Cc1ccc(S(=O)(=O)/C(C#N)=C/c2c(N3CCN(C)CC3)nc3ccccn3c2=O)cc1 ?
TNAP act hiacc: 1.1; CHT PAM: inactive; CHT block: inactive; TNAP inh noacc: 1.0; ABCB6 inh 2: 99.0; TNAP inh hi DEA: -8.6
